Measured values of several laboratories.
KCNH2: Voltage-gated inwardly rectifying potassium channel KCNH2 (KCNH2, Homo sapiens, UniProt Q12809)

| Structure (SMILES) | target or system | assay | system | conditions | measurement | result |
| --- | --- | --- | --- | --- | --- | --- |
| CC[C@H](C)CCCCC(=O)N[C@@H](CCN)C(=O)N[C@H](C(=O)N[C@@H](CCN)C(=O)N[C@H]1CCNC(=O)[C@H]([C@@H](C)O)NC(=O)[C@H](CCN)NC(=O)[C@H](CCN)NC(=O)[C@H](CC(C)C)NC(=O)[C@@H](CC(C)C)NC(=O)[C@H](CCN)NC1=O)[C@@H](C)O | – | – | male Sprague-Dawley rat, plasma | subcutaneous, 10 mg/kg | MRT(0-inf) | 4.88 h |
| N#C[C@@]1(n2ccc(N)nc2=O)O[C@H](CO)[C@@H](O)[C@H]1O | Caco-2 | cell growth or viability | – | – | CC50 | > 100 µM |
| CO[C@H]1/C=C/O[C@@]2(C)Oc3c(C)c(O)c4c(O)c(c(/C=N/N5CCN(C6CCCC6)CC5)c(O)c4c3C2=O)NC(=O)/C(C)=C\C=C\[C@H](C)[C@H](O)[C@@H](C)[C@@H](O)[C@@H](C)[C@H](OC(C)=O)[C@@H]1C | – | – | male Sprague-Dawley rat, plasma | intravenous, 10 mg/kg, single dose | MRT | 24.4 h |
| O=c1nc(NO)ccn1[C@@H]1O[C@H](CO)[C@@H](O)[C@H]1O | Caco-2 | cell growth or viability | – | – | CC50 | > 100 µM |
| Cc1cccc(C)c1NC(=O)C1CCCCN1 (centres unmarked) | KCNH2 | ion current, inhibitor, patch clamp | – | 100 µM | inhibition | 19.4% |
| CC(C)CC(=O)OC[C@H]1O[C@@](C#N)(c2ccc3c(N)ncnn23)[C@H](O)[C@@H]1O | KCNH2 | ligand displacement | – | 20 µM | inhibition | -3% |
| Cc1[nH]c(C)c(S(=O)(=O)Nc2ccc(S(F)(F)(F)(F)F)cc2)c1C(=O)N1CCC(F)(F)C1 | KCNH2 | ion current, inhibitor, patch clamp | – | – | IC50 | > 30 µM |
| COc1ccc(F)cc1C(=O)NCc1ccc(-c2nn([C@@H](C)C(F)(F)F)c(N)c2C(N)=O)cc1 | – | – | human, plasma | oral, 200 mg, single dose, fasted | Tmax | 2.5 h |
